Data set [1] is described as follows: (§1) AUC (0 to 6 hrs) in rat at 10 mg/kg, po. Type of data set: ADME, organism-based, Plasma. Also noted: time < 6 hr, dose 10 mg/kg, route oral. The note with it: plasma. A digest of the protocol:
(§2)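 Rapid rat assay: oral dosing at 10 mg/kg in 0.4% HPMC. Blood drawn periodically and pooled; plasma AUC calculated over 0–6 h.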

A further data set relates to Hepatitis C virus. As to the kind of experiment: Antiviral activity against HCV by genotype 1 replicon based cellular assay. Type of data set: functional, Hepacivirus hominis. In general terms: A replicon is a self-replicating genome or part of one, used to study replication in cells.
Data set [2] in a line: Binding affinity to HCV NS3 protease. Further details: species or system Hepacivirus hominis.
A short description of data set [3]: Ratio of Ki for human neutrophil elastase to Ki for HCV NS3 protease. The gist of the method: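 Selectivity index: Ki* against human neutrophil elastase divided by Ki* against HCV NS3 protease, both from enzyme binding measurements.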
The test system of the next data set is Rattus norvegicus. Described as §1. Type of data set: ADME, organism-based, Plasma. Also noted: time < 6 hr, dose 10 mg/kg, route oral. The note with it: in vivo, 6 h. A digest of the protocol:
as §2

Data set [4] is described as follows: AUC (0 to 6 hrs) in rat at 5 mg/kg, po. The data set is classed as ADME, organism-based. Further details: time < 6 hr, dose 5 mg/kg, route oral. Conditions: plasma. A digest of the protocol: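 Rapid rat plasma-level assay with oral dosing at 5 mg/kg in 0.4% HPMC; plasma exposure expressed as AUC.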

The structures appear in SMILES notation. The source made the active and inactive calls. The calls are words filed in the database; no cut-off is given here.

In data set [1], `C=CCNC(=O)C(=O)[C@@H]1CCCCCCCCC[C@H](NC(=O)N[C@H](CN(C)S(C)(=O)=O)C(C)(C)C)C(=O)N2C[C@@H]3[C@H]([C@H]2C(=O)N1)C3(C)C` yielded an AUC(0-t) at 6 h of 0.36 µM·h. It took 55 nM to reach the 90% level with Hepatitis C virus (EC90). The affinity in data set [2] corresponds to a Ki of 3 nM.
In the data set on Hepatitis C virus, `CC1(C)C2CN3C(=O)[C@@H](NC(=O)N[C@H](C(=O)C4CC4)C4CCCCC4)CCCCCCCCC[C@@H](C(=O)C(N)=O)NC(=O)[C@@H]3C21` (single isomer, unassigned) had an EC90 of 180 nM. This compound also yielded a Ki in data set [2] of 11 nM.
In data set [2], `CCNC(=O)C(=O)[C@@H]1CCCCCCCCC[C@H](NC(=O)N[C@H](CN(C)S(=O)(=O)c2cccs2)C(C)(C)C)C(=O)N2CC3C([C@H]2C(=O)N1)C3(C)C` (single isomer, unassigned) returned a Ki of 10 nM.
In the data set with Hepatitis C virus, `CC1(NC(=O)N[C@H]2CCCCCCCCCC[C@@H](C(=O)C(N)=O)NC(=O)[C@@H]3C4C(CN3C2=O)C4(C)C)CCCCC1` (single isomer, unassigned) showed an EC90 of 400 nM. The compound further returned a Ki in data set [2] of 36 nM.
`C=CCNC(=O)C(=O)[C@@H]1CCCCCCCCC[C@H](NC(=O)N[C@H](CN2C(=O)c3ccccc3C2=O)C(C)(C)C)C(=O)N2CC3C([C@H]2C(=O)N1)C3(C)C` (single isomer, unassigned): the AUC(0-t) at 6 h in data set [1] stood at 1.2 µM·h. In the data set with Hepatitis C virus, the 90% effect level (EC90) was put at 100 nM. Further, the Ki in data set [2] was 16 nM.
On to `CC(C)(C)NC(=O)C(=O)[C@@H]1CCCCCCCCCC[C@H](NC(=O)OC(C)(C)C)C(=O)N2CC3C([C@H]2C(=O)N1)C3(C)C` (single isomer, unassigned), for which, in the data set on Hepatitis C virus (Hepacivirus hominis), the result was inactive. For the same compound, the Ki in data set [2] turned out to be 6000 nM.
Take `CC(C)(C)NC(=O)N[C@H](C(=O)N1CC2C([C@H]1C(=O)NC(CC1CCC1)C(=O)C(N)=O)C2(C)C)C(C)(C)C` (single isomer, unassigned) [BOCEPREVIR]: the Ratio Ki in data set [3] worked out at 2200. The same compound registered an EC90 in the data set with Hepatitis C virus of 350 nM. In addition, the Ki in data set [2] came to 14 nM.
`CC(C)(C)NC(=O)N[C@H]1CCCCCCCCCC[C@@H](C(=O)C(N)=O)NC(=O)[C@H]2[C@H]3[C@@H](CN2C1=O)C3(C)C` showed an EC90 in the data set on Hepatitis C virus of 1000 nM. In data set [2], this compound came in with a Ki of 59 nM.
The compound `C=CCNC(=O)C(=O)[C@@H]1CCCCCCCCC[C@H](NC(=O)N[C@H](CN2CCC(C)(C)CC2=O)C(C)(C)C)C(=O)N2C[C@@H]3[C@H]([C@H]2C(=O)N1)C3(C)C` gave an AUC(0-t) at 6 h in data set [1] of 1.5 µM·h. It took 20 nM to reach the 90% level with Hepatitis C virus (EC90). The same compound yielded a Ki in data set [2] of 2 nM.
In the data set with Hepatitis C virus, `CN(C[C@@H](NC(=O)N[C@H]1CCCCCCCCC[C@@H](C(=O)C(N)=O)NC(=O)[C@@H]2C3C(CN2C1=O)C3(C)C)C(C)(C)C)S(C)(=O)=O` (single isomer, unassigned) had an EC90 of 250 nM. Moreover, the Ki in data set [2] is 3 nM.
`C=CCCCC[C@H](NC(=O)[C@@H]1[C@H]2[C@@H](CN1C(=O)[C@H](CCCCC=C)NC(=O)OC(C)(C)C)C2(C)C)C(=O)C(N)=O`: the affinity in data set [2], expressed as Ki, was 250 nM.
As for `CC(C)(C)OC(=O)N[C@H]1CCCCCCCCCC[C@@H](C(=O)C(=O)NCC(=O)NCc2ccccc2)NC(=O)[C@@H]2[C@H]3[C@@H](CN2C1=O)C3(C)C`, in the data set on Hepatitis C virus, the 90% effect level (EC90) was put at 2000 nM. This compound came in with a Ki in data set [2] of 89 nM.
As to `CN(C[C@@H](NC(=O)N[C@H]1CCCCCCCCC[C@@H](C(=O)C(=O)NCC2CC2)NC(=O)[C@@H]2C3C(CN2C1=O)C3(C)C)C(C)(C)C)S(=O)(=O)c1cccs1` (single isomer, unassigned), the AUC(0-t) at 6 h in data set [1] was 0.4 µM·h. The inhibition constant (Ki) in data set [2] came to 21 nM.
`CN(C)C(=O)[C@@H](NC(=O)CNC(=O)C(=O)[C@@H]1CCCC/C=C/CCCC[C@H](NC(=O)OC(C)(C)C)C(=O)N2CC3C([C@H]2C(=O)N1)C3(C)C)c1ccccc1` (single isomer, unassigned): in data set [3], the Ratio Ki amounted to 1400. In the data set on Hepatitis C virus, this compound gave a concentration for an effect of 90% (EC90) of 300 nM. The compound further came in with a Ki in data set [2] of 5 nM.
With `CC(C)(C)OC(=O)[C@@H](NC(=O)N[C@H]1CCCCCCCCCC[C@@H](C(=O)C(N)=O)NC(=O)[C@@H]2[C@H]3[C@@H](CN2C1=O)C3(C)C)C(C)(C)C`, the EC90 with Hepatitis C virus is 400 nM. For the same compound, the affinity in data set [2], expressed as Ki, was 37 nM.
Take `C=CCNC(=O)C(=O)[C@@H]1CCCCCCCCC[C@H](NC(=O)N[C@H](C(=O)C2CC2)C2CCCCC2)C(=O)N2C[C@@H]3[C@H]([C@H]2C(=O)N1)C3(C)C`: the Activity result with Rattus norvegicus is recorded as “Not Active”. In the data set with Hepatitis C virus, this compound showed an EC90 of 280 nM. Further, affinity in data set [2] was put at a Ki of 6 nM.
For `C=CCNC(=O)C(=O)[C@@H]1CCCCCCCCC[C@H](NC(=O)N[C@H](C(=O)C2CC2)C(C)C)C(=O)N2CC3C([C@H]2C(=O)N1)C3(C)C` (single isomer, unassigned), in that order: “Not Active”, 480 nM and 20 nM.
On to `CC(C)(C)OC(=O)N[C@H]1CCCCCCCCCC[C@@H](C(=O)C(N)=O)NC(=O)[C@@H]2C3C(CN2C1=O)C3(C)C` (single isomer, unassigned), for which the EC90 in the data set on Hepatitis C virus was found to be 900 nM. In data set [2], this compound returned a Ki of 59 nM.
Take `C=CCNC(=O)C(=O)[C@@H]1CCCCCCCCC[C@H](NC(=O)N[C@H](CN(C)S(=O)(=O)c2ccccn2)C(C)(C)C)C(=O)N2CC3C([C@H]2C(=O)N1)C3(C)C` (single isomer, unassigned): in data set [1], the AUC(0-t) at 6 h came out at 0.84 µM·h. This compound returned an EC90 in the data set on Hepatitis C virus of 90 nM. Also, in data set [2], the Ki was 7 nM.
As to `CCCNC(=O)C(=O)[C@@H]1CCCCCCCCC[C@H](NC(=O)N[C@H](CN(C)S(=O)(=O)c2cccs2)C(C)(C)C)C(=O)N2CC3C([C@H]2C(=O)N1)C3(C)C` (single isomer, unassigned), the Ki in data set [2] was determined as 14 nM.
`CN(C)C(=O)[C@@H](NC(=O)CNC(=O)C(=O)[C@@H]1CCCCCCCCCC[C@H](NC(=O)OC(C)(C)C)C(=O)N2CC3C([C@H]2C(=O)N1)C3(C)C)c1ccccc1` (single isomer, unassigned): the Ratio Ki in data set [3] amounted to 780. In the data set with Hepatitis C virus, it took 600 nM to reach the 90% level (EC90). In data set [2], this compound showed a Ki of 6 nM.
As for `C=CCNC(=O)C(=O)[C@@H]1CCCCCCCCC[C@H](NC(=O)N[C@H](CN(C)S(=O)(=O)c2cccs2)C(C)(C)C)C(=O)N2CC3C([C@H]2C(=O)N1)C3(C)C` (single isomer, unassigned), in data set [1], the AUC(0-t) at 6 h was 1.26 µM·h. The compound also came in with a Ki in data set [2] of 5 nM.
Turning to `C=CCNC(=O)C(=O)[C@@H]1CCCCCCCCC[C@H](NC(=O)N[C@H](CN(C)S(=O)(=O)N(C)C)C(C)(C)C)C(=O)N2C[C@@H]3[C@H]([C@H]2C(=O)N1)C3(C)C`, in data set [4], the AUC(0-t) at 6 h was determined as 1.04 µM·h. The same compound registered an EC90 in the data set on Hepatitis C virus of 60 nM. Besides, the Ki in data set [2] was determined as 13 nM.
Turning to `CN(C[C@@H](NC(=O)N[C@H]1CCCCCCCCC[C@@H](C(=O)C(N)=O)NC(=O)[C@@H]2[C@H]3[C@@H](CN2C1=O)C3(C)C)C(C)(C)C)S(=O)(=O)c1cccs1`, the EC90 in the data set with Hepatitis C virus turned out to be 70 nM. The compound further came in with an inhibition constant Ki in data set [2] of 2 nM.
`CN(C)C(=O)[C@@H](NC(=O)CNC(=O)C(=O)[C@@H]1CCCCCCCCCC[C@H](NC(=O)NC(C)(C)C)C(=O)N2C[C@@H]3[C@H]([C@H]2C(=O)N1)C3(C)C)c1ccccc1`: the Ratio Ki in data set [3] is 980. The compound also registered an EC90 in the data set on Hepatitis C virus of 1000 nM. Moreover, the Ki in data set [2] worked out at 6 nM.
`CC(C)[C@H](NC(=O)N[C@H]1CCCCCCCCC[C@@H](C(=O)C(N)=O)NC(=O)[C@@H]2C3C(CN2C1=O)C3(C)C)C(=O)C1CC1` (single isomer, unassigned) showed an EC90 in the data set on Hepatitis C virus of 100 nM. The compound also yielded a Ki in data set [2] of 11 nM.
The compound `C=CCNC(=O)C(=O)[C@@H]1CCCCCCCCC[C@H](NC(=O)N[C@H](CN2C(=O)CN(C)CC2=O)C(C)(C)C)C(=O)N2CC3C([C@H]2C(=O)N1)C3(C)C` (single isomer, unassigned) showed an AUC(0-t) at 6 h in data set [1] of 0.28 µM·h. In the data set on Hepatitis C virus, this compound returned an EC90 of 30 nM. Further, in data set [2], the affinity corresponds to a Ki of 4 nM.
Compound `C=CCNC(=O)C(=O)[C@@H]1CCCCCCCCC[C@H](NC(=O)N[C@H](CN2C(=O)CC(C)(C)CC2=O)C(C)(C)C)C(=O)N2CC3C([C@H]2C(=O)N1)C3(C)C` (single isomer, unassigned) yielded an area under the curve AUC(0-t) at 6 h in data set [1] of 1.1 µM·h. Further, the EC90 with Hepatitis C virus was found to be 20 nM. In data set [2], this compound returned a Ki of 2 nM.
For `C=CCNC(=O)C(=O)[C@@H]1CCCCCCCCC[C@H](NC(=O)N[C@H](CN2C(=O)C3CCC(C3)C2=O)C(C)(C)C)C(=O)N2CC3C([C@H]2C(=O)N1)C3(C)C` (single isomer, unassigned), in that order: 0.31 µM·h, 15 nM and 3 nM.
For `C=CCNC(=O)C(=O)[C@@H]1CCCCCCCCC[C@H](NC(=O)N[C@H](CN2Cc3sccc3S2(=O)=O)C(C)(C)C)C(=O)N2C[C@@H]3[C@H]([C@H]2C(=O)N1)C3(C)C`, in that order: 0.84 µM·h, 150 nM and 7 nM.

Broadly, the AUC(0-t) is the area under the concentration-time curve up to a stated or last time point. A lower AUC(0-t) goes with low exposure. By EC90 is commonly meant the concentration at which the effect reaches the 90% level. Lower therefore signals an effect from little substance. What is called Ki is a measure of affinity in units of concentration, obtained from inhibition or displacement. A lower Ki goes with a stronger hold on the target.

The values above are taken from ChEMBL document CHEMBL1139369, “Discovery and structure-activity relationship of P1-P3 ketoamide derived macrocyclic inhibitors of hepatitis C virus NS3 protease” (J Med Chem, 2009).
